This note sets out measurements from ChEMBL document CHEMBL4376891, “Benzenesulfonamide Derivatives as Calcium/Calmodulin-Dependent Protein Kinase Inhibitors and Antiviral Agents against Dengue and Zika Virus Infections” (J Med Chem, 2020).

Active and inactive are the calls of the source. The calls are words filed in the database; no cut-off is given here.

For series [1], the system named is Zika virus. In words: Antiviral activity against Zika virus infected in human BE(2)-C cells assessed as NS3 protein expression at 0.39 uM incubated for 48 hrs by Western blot analysis (reference value: 100%). The format is functional. The gist of the method:
(§1)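 BE(2)C cells were infected with ZIKV PRVABC59 at MOI 0.1 for 48 h, with or without compound at increasing concentrations. Viral protein was immunoblotted with actin as loading control. The band-density ratio was given as % of the solvent control. Mean ± SD, 3 independent experiments.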
Background: Immunoblotting shows a protein as a band on a membrane.

In series [2] the test system is dengue virus type 2. In words: Antiviral activity against Dengue virus 2 infected in human BE(2)-C cells assessed as reduction in viral entry at 3.125 to 6.25 uM incubated for 90 mins by plaque-forming assay relative to control. The format is functional. More on the design: scale not given: the % may be the effect or the level left. An outline of the steps:
(§2)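 Virus entry: BE(2)C cells were incubated with DENV-2 or ZIKV for 90 min at 4 °C and washed cold. Cells were then treated with 3.125 or 6.25 μM compound at 37 °C for 1 h. Non-internalized virus was inactivated with 0.1 M glycine, pH 3, for 5 min. Cells were lysed by needle passage, and internalized virus was titrated by plaque assay. Mean ± SD, n = 3.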

The test system of series [3] is dengue virus type 2. The experiment in a line: Antiviral activity against fluorescently labeled Dengue virus 2 infected in human BE(2)-C cells at 3.125 uM by confocal microscopy. The format is functional, organism-based. The gist of the method: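 DENV-2 or ZIKV was concentrated and labeled with atto-647N dye. BE(2)C cells were pretreated with solvent or 3.125 µM, then incubated at 37 °C with labeled DENV-2 for 30 min or ZIKV for 60 min. Cells were fixed in 4% paraformaldehyde, membranes stained with WGA-488, and intracellular virus signal imaged by confocal microscopy.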

Series [4] relates to Zika virus. In words: Antiviral activity against Zika virus infected in human BE(2)-C cells assessed as reduction in NS3 protein expression at 3.125 to 6.25 uM treated during 3 to 24 hrs post infection by Western blot analysis. The format is functional, organism-based. An outline of the steps: (§3)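 Time-of-addition design: BE(2)C cells were infected with DENV-2 or ZIKV at MOI 1. Compound at 3.125 or 6.25 μM was present either during adsorption (0–3 hpi) or afterward (3–24 hpi). Viral protein was immunoblotted against actin, with the ratio as % of the solvent control.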

For series [5], the system named is dengue virus type 2. The experiment in a line: Antiviral activity against eGFP-fused Dengue virus 2 infected in human BE(2)-C cells assessed as viral infection level by measuring intensity of eGFP emission from infected cells at 1.56 uM incubated for 24 hrs relative to control. The format is functional. An outline of the steps:
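BE(2)C cells, in RPMI 1640 with 10% FBS, were infected with DENV-2-eGFP reporter virus (MOI 1) for 24 h with or without compound, using DMSO as solvent control. Cells were fixed in 4% paraformaldehyde and stained with Hoechst, then imaged by high-content analysis. eGFP intensity per cell number is given as % of solvent control. Values are means of 3 experiments.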

Series [6] has as its system Zika virus. In words: Antiviral activity against Zika virus infected in human BE(2)-C cells assessed as reduction in viral entry at 3.125 to 6.25 uM incubated for 90 mins by plaque-forming assay relative to control. Format: functional. Further details: scale not given: the % may be the effect or the level left. An outline of the steps: as §2
The subject of series [7] is Zika virus. The experiment in a line: Antiviral activity against Zika virus infected in human HMC3 cells assessed as reduction in NS3 protein expression at 1.56 to 12.5 uM incubated for 24 hrs by immunofluorescence microscopy. The format is functional, organism-based.
Series [8] deals with dengue virus type 2. The experiment in a line: Antiviral activity against DENV-2 NGC-N infected in Stat1-/- mouse assessed as time delay in mouse mortality at 2 mg/kg/day, po dosed immediately following viral infection followed by daily dosing for 6 days (reference value: 9 days). The format is functional.
Series [9] concerns dengue virus type 2. In words: Antiviral activity against Dengue virus 2 infected in human BE(2)-C cells assessed as reduction in NS3 protein expression at 3.125 to 6.25 uM treated during 0 to 3 hrs post infection by Western blot analysis. The format is functional, organism-based. An outline of the steps: as §3
Series [10] relates to dengue virus type 2. The experiment in a line: Antiviral activity against Dengue virus 2 infected in human BE(2)-C cells assessed as NS3 protein expression at 6.25 uM treated during 0 to 3 hrs post infection by Western blot analysis (reference value: 100%). The format is functional. An outline of the steps: as §3
Series [11] concerns Zika virus. In words: Antiviral activity against Zika virus infected in human BE(2)-C cells transfected with shCaMKIIalpha assessed as NS3 protein expression at 6.25 uM incubated for 48 hrs by Western blot analysis (reference value: 100%). The format is functional.
The subject of series [12] is Zika virus. The experiment in a line: Antiviral activity against Zika virus infected in human BE(2)-C cells assessed as NS3 protein expression at 6.25 uM treated during 0 to 3 hrs post infection by Western blot analysis (reference value: 100%). Format: functional. The gist of the method:
as §3

Series [13] deals with BE(2)-C. In words: Cytotoxicity against human BE(2)-C cells assessed as reduction in cell viability up to 12.5 uM incubated overnight by trypan blue assay relative to control. The format is cell-based. The gist of the method: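 Viable BE(2)C cell number after overnight exposure to compound up to 12.5 μM, counted by trypan blue exclusion; expressed as percent of solvent control, mean ± SD of 3 independent experiments.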

The test system of series [14] is dengue virus type 2. In words: Antiviral activity against Dengue virus 2 infected in human BE(2)-C cells assessed as NS3 protein expression at 0.39 uM incubated for 48 hrs by Western blot analysis (reference value: 100%). The format is functional. The gist of the method: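 BE(2)C neuroblastoma cells in RPMI 1640 with 10% FBS were infected with DENV-2 PL046 at MOI 0.1 for 48 h, without or with compound at increasing concentrations. NS3 was immunoblotted with actin as loading control. The NS3:actin densitometry ratio was expressed as % of the DMSO control. Mean ± SD of 3 independent experiments.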

The subject of series [15] is Zika virus. In words: Antiviral activity against Zika virus infected in human BE(2)-C cells assessed as NS3 protein expression at 6.25 uM incubated for 48 hrs by Western blot analysis (reference value: 100%). The format is functional. An outline of the steps:
as §1

In series [16] the test system is dengue virus type 2. In words: Antiviral activity against DENV-2 NGC-N infected in Stat1-/- mouse assessed as reduction in viral load at 4 to 8mg/kg/day, po dosed immediately following viral infection followed by daily dosing for 3 day. Format: functional, organism-based. An outline of the steps: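 Stat1-/- mice infected with DENV-2 NGC-N (1x10⁵ PFU iv) or ZIKV PRVABC59 (5x10⁴ PFU sc, footpad), with oral dosing or PBS starting immediately. Serum was taken from the submandibular vein on day 3 post-infection. Viremia was measured by plaque assay and reported as individual values and mean; n = 5.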

Series [17] relates to dengue virus type 2. The experiment in a line: Antiviral activity against Dengue virus 2 infected in human HMC3 cells assessed as reduction in viral progeny production at 1.56 to 12.5 uM incubated for 48 hrs by Virus titer assay. Format: functional, organism-based. An outline of the steps:
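Human microglial HMC3 cells in MEM with 10% FBS were infected with DENV-2 PL046 at MOI 0.1 for 48 h in the presence of noncytotoxic compound concentrations. Progeny virus was titrated by plaque assay on BHK-21 cells, expressed as log PFU/mL.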

Series [18] deals with dengue virus type 2. The experiment in a line: Antiviral activity against Dengue virus 2 infected in human BE(2)-C cells transfected with shCaMKIIalpha assessed as NS3 protein expression at 3.125 uM incubated for 48 hrs by Western blot analysis (reference value: 100%). The format is functional.
In series [19] the test system is dengue virus type 2. In words: Antiviral activity against DENV-2 NGC-N infected in Stat1-/- mouse assessed as effect on overall mouse survival at 2 to 8 mg/kg/day, po dosed immediately following viral infection followed by daily dosing for 6 days. Format: functional, organism-based.
Series [20] has as its system dengue virus type 2. The experiment in a line: Antiviral activity against DENV-2 NGC-N infected in Stat1-/- mouse assessed as improvement in mouse survival by measuring median survival time at 4 to 8 mg/kg, po dosed 8 hrs after infection and ending at day 6 after infection (8 hrs delay) (reference value: 8 days). The format is functional.

Take `COc1ccc(S(=O)(=O)N(CCCC(=O)C2CCCCCC2)c2ccccc2)cc1`: the Activity was 97.7% in [1]; “<=70%” in series [2]; 31.8% in series [5]; 80% in series [6]; “Dose-dependent effect” in series [9]; 27.3% in series [10]. The Activity in series [11] was 89.1%; in series [12], 20.1%; in series [13], “Non-Toxic”; in series [14], 90.8%; in [15], 4.1%; in series [18], 95.1%. Moreover, the result in series [3], in [7], in [16] and in series [17] was Active. Also, the result in series [4] and in [19] was inactive. Also, in [8], the Time stood at 15 days. The MST in series [20] was determined as 10 days.
